Activity calls are given as the source filed them.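 Rule for the calls, unless noted: active = inhibition above 20% together with a positive visual image hit; inconclusive = visual image hit but inhibition not above 20%; inactive = no visual image hit.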
Tests used:
[1] = inhibitors of TNFa-induced NFkB p65 translocation, primary screen, imaging, HUVEC, MLSMR starter and 10KST1 sets (AID 438); conditions: HUVEC TNFa-induced p65 nuclear translocation; cell count: measured here: nuclei count (cytotoxicity indicator), at 2.08 µM; inhibition: at 2 µM, stronger effect = higher value, 0% TNFa-plus-vehicle, 100% no-TNFa wells;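 note: compound added about 3h40 before a 20 min TNFalpha stimulation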;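 for inhibition: signal is the nuclear over cytoplasmic p65 intensity ratio per well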
[2] = inhibitors of E-selectin induction by TNFa, primary screen, imaging, HUVEC, immunofluorescence, MLSMR starter and 10KST1 sets (AID 487;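 active = visually confirmed hit in the image check and inhibition above 20%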;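 for inhibition: signal is fraction of cell area covered by stained E-selectin grains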;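 for nuclei count: 100% = median nuclei count of all wells on the same plate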); conditions: HUVEC TNFalpha-induced E-selectin immunofluorescence imaging, at 2 µM; inhibition: stronger effect = higher value; nuclei count: measured here: cell number, toxicity
[3] = DUSP6 inhibitors restoring Erk phosphorylation by chemical complementation, primary imaging in DUSP6-transfected HeLa (AID 609;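 active = compounds giving at least 50% inhibition in the cell-based MKP-3 phosphatase rescue imaging test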;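 for inhibition: phospho-Erk level distribution per well compared with pooled transfected vehicle control wells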); conditions: HeLa MKP-3 transfected, phospho-Erk imaging KS statistic, at 10 µM, cells stimulated with TPA for 15 min
[4] = biological target: Dual specificity protein phosphatase 6 (Homo sapiens) (UniProt Q16828); assay: as above; conditions: HeLa MKP-3 transfected, phospho-Erk imaging KS statistic; at 10 µM; stronger effect = higher value; cells stimulated with TPA for 15 min
Sequence of Dual specificity protein phosphatase 6 (Homo sapiens) (Q16828 whole entry, looked up): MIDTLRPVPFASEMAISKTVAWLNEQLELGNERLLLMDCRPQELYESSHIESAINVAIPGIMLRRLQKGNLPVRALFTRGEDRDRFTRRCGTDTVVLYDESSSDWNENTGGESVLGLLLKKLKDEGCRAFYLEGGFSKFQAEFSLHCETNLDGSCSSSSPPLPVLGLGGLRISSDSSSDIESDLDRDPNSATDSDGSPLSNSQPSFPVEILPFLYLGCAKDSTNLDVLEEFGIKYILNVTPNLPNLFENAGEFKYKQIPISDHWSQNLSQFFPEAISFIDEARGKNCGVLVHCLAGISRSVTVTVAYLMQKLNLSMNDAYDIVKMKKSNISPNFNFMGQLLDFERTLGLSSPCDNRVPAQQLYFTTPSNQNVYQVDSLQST

[5] = biological target: Voltage-gated potassium channel subunit beta-2 (Rattus norvegicus) (UniProt P62483); assay: KvBeta enzyme negative modulators, primary screen, biochemical, NADPH fluorescence (AID 622;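 active = fluorescence slope higher than the sample average by over 3 SD, cut at about -0.22 in these data, passing the limit was not always enough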;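 note: slope of raw intensity against log time taken from 70 to 1610 s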); conditions: recombinant KvBeta, 4-cyanobenzaldehyde reduction, at 10 µM, stronger effect = higher value
Sequence of Voltage-gated potassium channel subunit beta-2 (Rattus norvegicus) (P62483 whole entry, looked up): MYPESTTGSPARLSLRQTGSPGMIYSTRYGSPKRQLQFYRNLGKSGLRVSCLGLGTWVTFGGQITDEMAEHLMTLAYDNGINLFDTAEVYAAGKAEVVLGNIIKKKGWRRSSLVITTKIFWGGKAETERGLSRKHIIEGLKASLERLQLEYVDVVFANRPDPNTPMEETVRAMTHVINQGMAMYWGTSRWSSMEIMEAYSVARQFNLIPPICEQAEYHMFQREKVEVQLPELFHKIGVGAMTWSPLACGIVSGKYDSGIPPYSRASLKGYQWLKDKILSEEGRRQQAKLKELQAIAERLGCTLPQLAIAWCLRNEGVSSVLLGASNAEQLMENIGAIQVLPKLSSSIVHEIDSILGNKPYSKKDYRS

[6] = biological target: Voltage-gated potassium channel subunit beta-2 (Rattus norvegicus) (UniProt P62483); assay: KvBeta positive modulators, primary screen, biochemical, NADPH fluorescence (AID 623;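 active = NADPH fluorescence slope more negative than the mean of all samples by about 3 SD, 99.7% confidence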;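 note: fluorescence intensity change per second fitted from 20 to 320 s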); conditions: Recombinant KvBeta, NADPH fluorescence decrease slope, 10 min; at 10 µM; stronger effect = lower value
[7] = biological target: Muscarinic acetylcholine receptor M4 (Homo sapiens) (UniProt P08173); assay: compounds altering M4/GIRK thallium flux, either direction, primary screen, M4 allosteric agonist project, cell-based, HEK293 M4/GIRK, BTC-AM (AID 625;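 active = fluorescence slope after compound addition differing from the mean of all tested samples at 99.7% confidence, mostly higher but some lower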;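 note: thallium influx through GIRK channels coupled to M4 in HEK293 cells with BTC-AM dye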); conditions: at 10 µM, actives lie on both sides
Sequence of Muscarinic acetylcholine receptor M4 (Homo sapiens) (P08173 whole entry, looked up): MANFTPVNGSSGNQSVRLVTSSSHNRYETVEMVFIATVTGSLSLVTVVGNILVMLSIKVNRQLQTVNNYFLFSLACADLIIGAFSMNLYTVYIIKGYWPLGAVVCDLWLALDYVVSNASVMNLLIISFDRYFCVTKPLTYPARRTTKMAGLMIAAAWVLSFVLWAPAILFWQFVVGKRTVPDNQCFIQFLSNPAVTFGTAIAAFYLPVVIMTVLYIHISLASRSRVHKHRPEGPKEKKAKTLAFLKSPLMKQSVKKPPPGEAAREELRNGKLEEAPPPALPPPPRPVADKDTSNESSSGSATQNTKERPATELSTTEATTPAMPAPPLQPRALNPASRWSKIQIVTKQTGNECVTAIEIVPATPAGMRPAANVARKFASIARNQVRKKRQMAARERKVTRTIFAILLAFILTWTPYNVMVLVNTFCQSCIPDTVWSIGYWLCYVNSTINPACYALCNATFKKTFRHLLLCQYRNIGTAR
Outline: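 System: HEK293 cells with M4 receptor and GIRK channels | Incubation: Cells overnight at 37 °C, BTC-AM loading 1 h, reads 2 min total | Technique: Kinetic BTC-AM fluorescence sampled at 1 Hz, 10 s pre-addition baseline | Measure: Post-addition slope, 15–24 s, of baseline-normalized fluorescence | Control set: Carbachol positive, DMSO negative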

[8] = inhibitors of larval lipid processing in zebrafish, primary screen, whole organism, PED6 fluorescence, gall bladder and intestine (AID 686;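 active = a full or partial loss of lipid-probe fluorescence in the fish gall bladder, intestine or both, judged by eye; inactive = no fluorescence loss, or compound toxic to the fish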;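 note: larvae 5 to 7 days old with five fish per well; signal comes from phospholipase A2 cleavage of quenched PED6 carried via bile; overnight exposure to compound and PED6 before scoring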); conditions: Zebrafish larvae PED6 lipid processing, fluorescence scoring; screened at 20 µM (by protocol)
Outline: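 Test system – live zebrafish larvae aged 5-7 days, whole organism · Buffer or medium – E3 fish medium · Reagent – quenched phospholipase substrate PED6, 100 nM final, ingested by larvae · Doses – 20 µM single dose · Incubation – overnight compound and PED6 incubation · Technique – visual fluorescence microscopy scoring of gall bladder, gut · Read-out basis – visual per-well fluorescence inhibition score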

[9] = inhibitors of Chlamydomonas gravitaxis, primary screen, whole organism, Chlamydomonas reinhardtii, WT vs cilia-less mutant, absorbance, 96-well (AID 463189;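 active = inhibition at or above 50% relative to wild type and mutant plate controls; inactive = inhibition below 50%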;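 note: 0% = wild type cc124 cells in DMSO and 100% = ciliumless bld1 mutant cells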); conditions: OD600 absorbance, 2 days, at 10 µM, stronger effect = higher value
[10] = measured here: cell density z-score
[11] = measured here: nuclear c-Myc green intensity z-score
[12] = measured here: nuclear pErk red intensity z-score, stronger effect = higher value

Row | SMILES | cell count [1] | inhibition [1] | inhibition [2] | nuclei count [2] [%] | z-score [3, 10] | z-score [3, 11] | z-score [3, 12] | inhibition [4] | fluorescence slope [5] | NADPH fluorescence slope [6] | fluorescence slope [7] | outcome [8] | inhibition [9]
1 | O=C1CC(c2ccccc2)n2nc(NS(=O)(=O)c3ccccc3)nc2N1 (stereo unspecified) | 363 | -12.1% (inactive) | -108% (inactive) | 114 | 1.38 | -0.224 | -0.593 | 14.4% (inactive) | -0.486 (inactive) | -2.9e-05 (inactive) | 0.00519 (inactive) | inactive | -8.7% (inactive)
2 | CCCc1nc2n[nH]c(N)c2c2c1COC(C)(C)C2 | 597 | -4% (inactive) | -13.2% (inactive) | 168 | -0.7 | -1.13 | 1.4 | -11.9% (inactive) | -0.369 (inactive) | -3.1e-05 (inactive) | 0.00478 (inactive) | inactive | 10.6% (inactive)
3 | CCOC(=O)C1CCN(c2nc3ccccc3nc2C(C#N)C(=O)OC(C)COC)CC1 (stereo unspecified) | 633 | -11.6% (inactive) | -4.7% (inactive) | 160 | 0.378 | -0.378 | -0.33 | -5.81% (inactive) | -0.488 (inactive) | -8.1e-05 (inactive) | 0.00472 (inactive) | inactive | 6.91% (inactive)
4 | O=C1C(=O)N(CCCn2ccnc2)C(c2ccccn2)/C1=C(/O)c1ccccc1 (stereo unspecified) | 436 | -12.2% (inactive) | -259% (inactive) | 147 | -0.279 | -1.33 | 0.494 | 9.37% (inactive) | -0.469 (inactive) | -5.2e-05 (inactive) | 0.00446 (inactive) | inactive | 0.678% (inactive)
5 | O=C(O)C1[C@H]2C(=O)N(Cc3cccs3)C[C@]23C=C[C@H]1O3 (stereo partly specified) | 598 | -10.3% (inactive) | -12.8% (inactive) | 189 | 0.152 | 1.12 | -0.313 | 6.04% (inactive) | -0.481 (inactive) | -8e-05 (inactive) | 0.00643 (inactive) | inactive | -4.98% (inactive)
6 | CCOC(=O)c1[nH]c2ccc(OC)cc2c1NC(=O)CCN1CCc2ccccc2C1 | 515 | -5.3% (inactive) | -124% (inactive) | 136 | -0.0545 | -2.02 | 1.46 | 3.42% (inactive) | -0.323 (inactive) | -3.8e-05 (inactive) | 0.00491 (inactive) | inactive | -5.17% (inactive)
7 | O=C(O)c1ccc(C2CCCCC2)cn1 | 532 | 0.5% (inactive) | -129% (inactive) | 197 | -1.16 | 0.871 | -1.14 | 3.97% (inactive) | -0.444 (inactive) | -4.4e-05 (inactive) | 0.00555 (inactive) | inactive | -1.91% (inactive)
8 | Cc1cc(C)n(CC2CC(=O)N(c3ccc(F)c(Cl)c3)C2=O)n1 (stereo unspecified) | 460 | -0.7% (inactive) | -64.8% (inactive) | 111 | -0.992 | 0.731 | -1.56 | -3.97% (inactive) | -0.314 (inactive) | 1.8e-05 (inactive) | 0.00494 (inactive) | inactive | -11.1% (inactive)
9 | CCOC(=O)c1cnn2c1[nH]c(=O)c1ccccc12 | 560 | -6.1% (inactive) | -143% (inactive) | 165 | 0.0185 | 1.83 | -0.274 | 17.8% (inactive) | -0.378 (inactive) | -4.5e-05 (inactive) | 0.0106 (active) | inactive | 24.1% (inactive)
10 | O=C(CN1C(=O)c2ccccc2S1(=O)=O)NCCSCc1ccco1 | 373 | -5.5% (inactive) | -25.2% (inactive) | 142 | 0.363 | 0.199 | 0.301 | 20.2% (inactive) | -0.457 (inactive) | -0.000137 (inactive) | 0.00395 (inactive) | inactive | -7.41% (inactive)
11 | O=C(NCc1ccccn1)c1ccc(=O)oc1 | 758 | 8.2% (inactive) | -1.5% (inactive) | 151 | 0.015 | 0.178 | -0.703 | -3.95% (inactive) | -0.48 (inactive) | -4.4e-05 (inactive) | 0.00585 (inactive) | inactive | 17.3% (inactive)
12 | COC(=O)NC(Nc1sc2c(c1C(N)=O)CCCC2)(C(=O)OC)C(F)(F)F (stereo unspecified) | 713 | 11.7% (inactive) | -59.3% (inactive) | 147 | 0.143 | -0.0847 | -0.638 | -11.4% (inactive) | -0.431 (inactive) | -7.5e-05 (inactive) | 0.00518 (inactive) | inactive | -3.75% (inactive)
13 | CCOC(=O)c1ccc(NC(=O)COc2ccccc2OC)cc1 | 668 | -1.6% (inactive) | 26.3% (inactive) | 179 | 1.9 | 0.486 | -1.19 | 33.3% (inactive) | -0.465 (inactive) | -0.000105 (inactive) | 0.00666 (inactive) | inactive | -9.5% (inactive)
14 | O=C1c2ccccc2C(=O)N1CC1c2ccccc2CCN1C(=O)N1CCOCC1 (stereo unspecified) | 775 | -4.1% (inactive) | -16.4% (inactive) | 202 | 0.51 | 1.63 | 0.969 | 1.98% (inactive) | -0.485 (inactive) | -4.9e-05 (inactive) | 0.0053 (inactive) | inactive | -3.71% (inactive)
15 | Cc1nnc(SCC(=O)N2CCOCC2)c2ccccc12 | 489 | 7.8% (inactive) | -38.5% (inactive) | 135 | 0.531 | 1.47 | 0.934 | 1.63% (inactive) | -0.534 (inactive) | -0.000118 (inactive) | 0.00485 (inactive) | inactive | -5.11% (inactive)
16 | C=CCN=C(C)C1=C(O)CCC1=O | 637 | 3.3% (inactive) | -33.6% (inactive) | 116 | -0.646 | 0.913 | -0.284 | -2.09% (inactive) | -0.445 (inactive) | -6.8e-05 (inactive) | 0.0054 (inactive) | inactive | 11.3% (inactive)
17 | CCCCOc1ccccc1C(=O)NCCCCCC(=O)O | 375 | -2.6% (inactive) | -80.5% (inactive) | 150 | 1.24 | -0.608 | 1.41 | -0.584% (inactive) | -0.462 (inactive) | -0.000119 (inactive) | 0.00571 (inactive) | inactive | 19.6% (inactive)
18 | COc1ccc2c(c1OC)C(=O)OC2c1c(O)nc(SC)n(-c2ccccc2)c1=O (stereo unspecified) | 494 | 4.1% (inactive) | -192% (inactive) | 115 | 1.24 | 1.53 | -0.802 | 29.7% (inactive) | -0.39 (inactive) | -6.5e-05 (inactive) | 0.00866 (inactive) | inactive | -18.2% (inactive)
19 | CCOC(=O)c1[nH]c2ccccc2c1N=C(C)N(CC)CC | 643 | -7% (inactive) | -113% (inactive) | 160 | -1.18 | 2.66 | 0.345 | 11.9% (inactive) | -0.521 (inactive) | -3.5e-05 (inactive) | 0.00643 (inactive) | inactive | -5.79% (inactive)
20 | O=C(O)C(O)c1ccco1 (stereo unspecified) | 365 | -6.1% (inactive) | -95% (inactive) | 150 | 0.761 | 0.00341 | -0.65 | -4.59% (inactive) | -0.43 (inactive) | -9.9e-05 (inactive) | 0.00449 (inactive) | inactive | -5.52% (inactive)
21 | Cn1c(=O)c2c(nc(NCCCO)n2Cc2cccc(C(F)(F)F)c2)n(C)c1=O | 652 | -11.8% (inactive) | -70% (inactive) | 95.4 | -1.68 | -0.0388 | 0.32 | -5.95% (inactive) | -0.492 (inactive) | -6.8e-05 (inactive) | 0.00722 (inactive) | inactive | -3.98% (inactive)
22 | CC(=O)/C=C(\C)NCCNc1c(F)c(F)c(CO)c(F)c1F | 570 | -4.3% (inactive) | -22.3% (inactive) | 145 | 0.666 | -0.56 | 0.111 | 1.9e-07% (inactive) | -0.319 (inactive) | -1.4e-05 (inactive) | 0.00522 (inactive) | inactive | 42.2% (inactive)
23 | CC(NC(=O)c1ccc(=O)oc1)c1ccccc1 (stereo unspecified) | 544 | 4.1% (inactive) | 56.8% (inactive) | 167 | -0.00091 | 1.16 | 1.91 | 13.9% (inactive) | -0.409 (inactive) | -5.3e-05 (inactive) | 0.00521 (inactive) | inactive | 6.14% (inactive)
24 | COc1ccc(CCn2c(C)cc3c(c2=O)C(c2ccc4c(c2)OCO4)C(C#N)=C(N)O3)cc1OC (stereo unspecified) | 697 | -0.5% (inactive) | -141% (inactive) | 170 | 1.12 | 0.0675 | -1.33 | 9.61% (inactive) | -0.468 (inactive) | -4.4e-05 (inactive) | 0.00505 (inactive) | inactive | 5.67% (inactive)
25 | CCSC1=C(C#N)C(c2cccs2)C(C(=O)OC)=C(C)N1 (stereo unspecified) | 704 | -1% (inactive) | -26.7% (inactive) | 161 | 1.09 | -0.139 | -1.35 | 2.46% (inactive) | -0.442 (inactive) | -5.3e-05 (inactive) | 0.00541 (inactive) | inactive | -1.08% (inactive)
26 | CSc1nc2[nH]c3c(c2c2nnnn12)CCCC3 | 571 | -2.3% (inactive) | -139% (inactive) | 145 | 0.625 | 0.274 | -0.282 | 13.4% (inactive) | -0.341 (inactive) | 0.000139 (inactive) | 0.00402 (inactive) | inactive | 79.4% (active)
27 | O=c1[nH]c(CN(CCO)CCO)nc2c1C1(CCCCC1)Cc1ccccc1-2 | 692 | -15.1% (inactive) | -131% (inactive) | 181 | 0.688 | 0.303 | 0.475 | 9.91% (inactive) | -0.47 (inactive) | -5.1e-05 (inactive) | 0.00503 (inactive) | inactive | 1.18% (inactive)
